# Experimental data: ChEMBL document CHEMBL1143786, “Constrained analogs of CB-1 antagonists: 1,5,6,7-Tetrahydro-4H-pyrrolo[3,2-c]pyridine-4-one derivatives” (Bioorg Med Chem Lett, 2007)
# Experiments:
# Cannabinoid receptor 1 [1] = molecular target: T1, Cannabinoid receptor 1 (Homo sapiens, UniProt P21554); experiment: Displacement of [3H]CP-55940 from human CB1 receptor expressed in HEK cells; type: cell-based, HEK293
# Procedure, shortened: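 Membranes from HEK 293 cells expressing human CB-1, suspended in ice-cold 50 mM Tris pH 7.4, 2.5 mM EDTA, 5 mM MgCl2, 0.1% fatty acid free BSA; 3.3 µg protein incubated with 0.3 nM [3H]CP 55940 and graded compound, 30 °C, 90 min with shaking, triplicate. Nonspecific binding defined with 10 µM WIN 55212-2; filtration through GF/C, scintillation counting; Ki via Cheng–Prusoff from nonlinear-regression IC50.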
# Rattus norvegicus [2] = experiment: Reduction in body weight in genetically obese Zucker rat at 5 mg/kg, po qd; type: functional; design: scale not given: the % may be the effect or the level left
# Procedure, shortened: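 Zucker fa/fa rats, single-housed on grid floors, sham-dosed with vehicle for at least 5 days, then weight-matched on 2-day baseline. Daily oral dosing at 5 mg/kg, 2 mL/kg, in PEG/methanesulfonic acid (80:20) before the nocturnal feeding phase. Body weight recorded daily over 9 days; mean ± SEM, 9–10 rats/group.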
# Cannabinoid receptor 2 = Cannabinoid receptor 2 (Homo sapiens, UniProt P34972); experiment: Displacement of [3H]CP-55940 from human CB2 receptor expressed in HEK cells; type: cell-based, HEK293
# Procedure, shortened: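 Membranes from HEK 293 cells expressing human CB-2, in ice-cold 50 mM Tris pH 7.4, 2.5 mM EDTA, 5 mM MgCl2, 0.1% fatty-acid-free BSA. 3.3 µg protein with 0.3 nM [3H]CP 55940 and varying competitor, triplicate, 30 °C for 90 min with shaking. Nonspecific binding with 10 µM WIN 55212-2. Filtration onto GF/C, scintillation counting; Ki from IC50 by Cheng–Prusoff.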
# [3] = Cmax in Wistar rat at 10 mg/kg, po; type: ADME, organism-based; design: dose 10 mg/kg, route oral; conditions: in vivo
# Procedure, shortened: (§1)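 Male Wistar rats, single oral dose of 10 mg/kg. Plasma exposure measured as Cmax and as AUC over 0–2 h.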
# Cannabinoid receptor 1 [4] = molecular target: T1, Cannabinoid receptor 1; experiment: Antagonist activity at CB1 receptor; type: functional
# [5] = AUC ( 0 to 2 hrs) in Wistar rat at 10 mg/kg, po; type: ADME, organism-based; design: time < 2 hr, dose 10 mg/kg, route oral; conditions: plasma; procedure, shortened: as §1
# Rattus norvegicus [6] = experiment: Reduction in food intake in fasted-refed Wistar rat at 10 mg/kg, po after 4 hrs; type: functional; design: scale not given: the % may be the effect or the level left
# Procedure, shortened: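 Wistar rats fasted overnight (18 h), then given vehicle or compound orally at 10 mg/kg as a suspension in 30% cyclodextrin, 2 mL/kg, 1 h before re-feeding. Cumulative food intake from pre-weighed jars at 30, 60, 90, 180 and 240 min.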
# T1 sequence (P21554 whole entry): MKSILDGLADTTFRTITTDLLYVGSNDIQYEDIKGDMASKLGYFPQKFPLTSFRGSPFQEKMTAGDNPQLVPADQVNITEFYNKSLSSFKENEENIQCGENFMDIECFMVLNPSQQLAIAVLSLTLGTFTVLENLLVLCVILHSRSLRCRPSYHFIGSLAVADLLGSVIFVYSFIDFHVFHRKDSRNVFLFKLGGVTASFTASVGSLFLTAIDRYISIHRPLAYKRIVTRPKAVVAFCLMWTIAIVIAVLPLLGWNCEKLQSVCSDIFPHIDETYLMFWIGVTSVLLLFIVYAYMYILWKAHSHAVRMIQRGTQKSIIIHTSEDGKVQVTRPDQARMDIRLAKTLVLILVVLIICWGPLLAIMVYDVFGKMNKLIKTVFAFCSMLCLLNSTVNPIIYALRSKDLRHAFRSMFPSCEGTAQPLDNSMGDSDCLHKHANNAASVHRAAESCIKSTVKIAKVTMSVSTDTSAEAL
# Cannabinoid receptor 2, sequence (P34972 whole entry): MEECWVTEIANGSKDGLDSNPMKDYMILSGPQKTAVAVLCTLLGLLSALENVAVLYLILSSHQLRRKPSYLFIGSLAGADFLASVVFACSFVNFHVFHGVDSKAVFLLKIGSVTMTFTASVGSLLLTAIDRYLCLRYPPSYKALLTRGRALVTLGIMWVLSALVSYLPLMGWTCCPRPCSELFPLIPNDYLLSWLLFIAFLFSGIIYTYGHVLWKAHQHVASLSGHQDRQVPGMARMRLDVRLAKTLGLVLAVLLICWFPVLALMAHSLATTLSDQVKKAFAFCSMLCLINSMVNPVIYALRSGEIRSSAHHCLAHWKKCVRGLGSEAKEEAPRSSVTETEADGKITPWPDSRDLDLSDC
SMILES,Ki (Cannabinoid receptor 1 [1]) [nM],IC50 (Cannabinoid receptor 1 [1]) [nM],also measured
Cc1c2c(n(-c3c(Cl)cccc3Cl)c1-c1ccc(Cl)cc1)CCN(C1CCCCC1)C2=O,200,,
Cc1ccc(-c2c(C)c3c(n2-c2ccc(Cl)cc2Cl)CCN(C2CCCCC2)C3=O)cc1,10,,
Cc1c2c(n(-c3ccc(Cl)cc3Cl)c1-c1cccs1)CCN(C1CCCCC1)C2=O,,19,
Cc1c2c(n(-c3ccc(Cl)cc3Cl)c1-c1ccsc1)CCN(C1CCCCC1)C2=O,,37,
Cc1c2c(n(-c3ccc(Cl)cc3Cl)c1-c1ccc(C(=O)O)cc1)CCN(C1CCCCC1)C2=O,> 2500,,
COc1cccc(-c2c(C)c3c(n2-c2ccc(Cl)cc2Cl)CCN(C2CCCCC2)C3=O)c1,,6.8,
Cc1c(C(=O)NN2CCCCC2)nn(-c2ccc(Cl)cc2Cl)c1-c1ccc(Cl)cc1 [RIMONABANT],,,Activity (Rattus norvegicus [2]): -5.6%
Cc1c2c(n(-c3ccccc3Cl)c1-c1ccc(Cl)cc1)CCN(N1CCCCC1)C2=O,3.5,,Ki (Cannabinoid receptor 2): 1100 nM
Cc1cn(-c2ccc(Cl)cc2Cl)c2c1C(=O)N(C1CCCCC1)CC2,240,,
Cc1c2c(n(-c3ccc(Cl)cc3Cl)c1-c1cccc(N)c1)CCN(C1CCCCC1)C2=O,450,,
COc1ccc(-c2c(C)c3c(n2-c2ccc(Cl)cc2Cl)CCN(C2CCCCC2)C3=O)cc1,7.9,,
Cc1c2c(n(-c3ccc(Cl)cc3Cl)c1-c1ccc3c(c1)OCO3)CCN(C1CCCCC1)C2=O,,12,
C=Cc1ccc(-c2c(C)c3c(n2-c2ccc(Cl)cc2Cl)CCN(C2CCCCC2)C3=O)cc1,9.8,,
Cc1c2c(n(-c3ccc(Cl)cc3Cl)c1-c1ccc(Cl)cc1)CCN(C1CCCCC1)C2=O,7.5,,Cmax [3]: < 50 nM; Kb (Cannabinoid receptor 1 [4]): 6.5 nM; Ki (Cannabinoid receptor 2): 8300 nM
Cc1c2c(n(-c3ccc(Cl)cc3Cl)c1-c1cccnc1)CCN(C1CCCCC1)C2=O,390,,
COc1ccc(-c2c(C)c3c(n2-c2ccccc2Cl)CCN(N2CCCCC2)C3=O)cc1,20,,Cmax [3]: 620 nM; AUC(0-t) at 2 h [5]: 0.58 µM·h; Activity (Rattus norvegicus [6]): 36%; Activity (Rattus norvegicus [2]): -3%; Ki (Cannabinoid receptor 2): 850 nM
Cc1c2c(n(-c3ccc(Cl)cc3Cl)c1-c1ccc(C(F)(F)F)cc1)CCN(C1CCCCC1)C2=O,4.1,,
Cc1c2c(n(-c3ccc(Cl)cc3)c1-c1ccc(Cl)cc1)CCN(C1CCCCC1)C2=O,> 2500,,

SMILES,Ki (Cannabinoid receptor 1 [1]) [nM],IC50 (Cannabinoid receptor 1 [1]) [nM],also measured
Cc1ccccc1-n1c2c(c(C)c1-c1ccc(F)cc1)C(=O)N(C1CCCCC1)CC2,,40,
COc1ccc(-c2c(C)c3c(n2-c2ccccc2Cl)CCN(C2CCCCC2)C3=O)cc1,7.5,,
Cc1c2c(n(-c3ccc(Cl)cc3Cl)c1-c1cc3ccccc3s1)CCN(C1CCCCC1)C2=O,,23,
Cc1ccccc1-n1c2c(c(C)c1-c1ccc(C(F)(F)F)cc1)C(=O)N(C1CCCCC1)CC2,,9.3,
CSc1ccc(-c2c(C)c3c(n2-c2ccc(Cl)cc2Cl)CCN(C2CCCCC2)C3=O)cc1,> 2500,,
Cc1c2c(n(-c3ccc(Cl)cc3)c1-c1ccc(Cl)cc1Cl)CCN(C1CCCCC1)C2=O,> 2500,,
COc1ccc(-c2c(C)c3c(n2-c2ccccc2C)CCN(N2CCCCC2)C3=O)cc1,74,,
Cc1c2c(n(-c3ccccc3Cl)c1-c1ccc(Cl)cc1)CCN(C1CCCCC1)C2=O,2.8,,
Cc1c2c(n(-c3ccc(Cl)cc3Cl)c1-c1cccc(C(F)(F)F)c1)CCN(C1CCCCC1)C2=O,,67,
Cc1c2c(n(-c3ccc(Cl)cc3Cl)c1-c1ccccc1)CCN(C1CCCCC1)C2=O,,16,
Cc1c2c(n(-c3ccc(Cl)cc3Cl)c1-c1ccc(Cl)cc1)CCN(N1CCCCC1)C2=O,2.2,,Kb (Cannabinoid receptor 1 [4]): 12 nM; Ki (Cannabinoid receptor 2): 1300 nM
COc1ccc(-c2c(C)c3c(n2-c2ccccc2C)CCN(C2CCCCC2)C3=O)cc1,,22,
Cc1c2c(n(-c3ccc(Cl)cc3Cl)c1-c1ccc(F)cc1)CCN(C1CCCCC1)C2=O,6,,
Cc1c2c(n(-c3ccc(Cl)cc3Cl)c1-c1ccco1)CCN(C1CCCCC1)C2=O,,20,
Cc1cccc(-c2c(C)c3c(n2-c2ccc(Cl)cc2Cl)CCN(C2CCCCC2)C3=O)c1,,17,
COc1ccc(-c2c(C)c3c(n2-c2ccc(Cl)cc2Cl)CCN(C2CCCCC2)C3=O)cc1OC,5.5,,
Cc1c2c(n(-c3ccc(Cl)cc3Cl)c1-c1ccc(N)cc1)CCN(C1CCCCC1)C2=O,920,,
